In brackets after ≈: the same amount, converted by molar mass. Activity calls are given as the source filed them. No cut-off for these calls is given here.
Assays:
Escherichia coli [1] = assay: Antimicrobial activity against Escherichia coli MC4100 at 42 degC; assay type: functional
Outline: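 Liquid growth inhibition in Mueller-Hinton medium, run in triplicate. Compound was dissolved in ethanol/10 mM potassium phosphate pH 7.8, and its concentration was set by absorbance at 236 nm. Varying concentrations were added to mid-log E. coli MC4100 and incubated 24 h at 42 °C, then plated at 37 °C overnight for CFU. MIC = concentration giving 99.9% growth inhibition (NCCLS).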

[2] = Toxicity against human erythrocytes assessed as hemolytic activity; assay type: cell-based, Erythrocyte
Outline: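 Human erythrocytes were washed in Tris-buffered saline pH 7.4. Cells at 2.5×10^8 cells/ml were exposed to 3.1–50 μg/ml compound for 30 min at 42 °C with gentle shaking, chilled, and centrifuged. Hemoglobin in the supernatant was read at 550 nm after 10-fold dilution in 0.5% NH4OH. Saponin 100 mg/liter = 100%, phosphate buffer = 0%. EC50 from dose-response curves.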

[3] = Inhibition of Escherichia coli MC4100 DnaK assessed as effect on luciferase refolding
Outline: (§1)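 Firefly luciferase was denatured 1 h at 10 °C in 6.0 M guanidinium chloride with 5 mM DTT, Tris pH 7.4, at 2.08 μM. It was diluted to 10.4 nM into MOPS pH 7.8 buffer with 1 mM ATP, 5 mM MgCl2, 436 nM DnaK, 160 nM DnaJ and 436 nM GrpE, preincubated 10 min with compound, at 10 °C and 30 °C. Activity was read by luminescence after 1 h. IC50 from a one-site competition fit.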

Escherichia coli [4] = assay: Induction of heat shock response in Escherichia coli MC4100 at 30 degC; assay type: functional, organism-based
Escherichia coli [5] = assay: Antimicrobial activity against Escherichia coli MC4100 up to 1.4 mg/ml at 37 degC; assay type: functional, organism-based
Escherichia coli [6] = assay: Antimicrobial activity against Escherichia coli MC4100 delta-tig at 30 degC; assay type: functional
Escherichia coli [7] = assay: Increase in transcriptional activity of heat shock inducible PhtrL-lacZ promoter of sigma32 gene in Escherichia coli MC4100 at 200 uM assessed as beta galactosidase activity after 12 hrs at 42 degC; assay type: functional, organism-based
Escherichia coli [8] = assay: Effect on membrane permeability of Escherichia coli MC4100 assessed as beta lactamase activity in medium at 25 degC; assay type: functional
Outline: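 Cells were grown with 200 μM compound for 24 h. β-Lactamase activity released to the medium was compared with total activity.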

Escherichia coli [9] = assay: Antimicrobial activity against Escherichia coli MC4100 at 30 degC; assay type: functional
Escherichia coli [10] = assay: Increase in transcriptional activity of heat shock inducible rpoDPhs promoter of sigma32 gene in Escherichia coli MC4100 at 200 uM assessed as beta galactosidase activity after 12 hrs at 42 degC; assay type: functional
Escherichia coli [11] = assay: Increase in transcriptional activity of heat shock inducible pGroESL promoter of sigma32 gene in Escherichia coli MC4100 at 200 uM assessed as beta galactosidase activity after 12 hrs at 42 degC; assay type: functional
Escherichia coli [12] = assay: Inhibition of Escherichia coli MC4100 DnaK-reduced carboxymethylated lactalbumin complex up to 500 uM
Escherichia coli [13] = assay: Inhibition of IPTG-induced thermotolerance in heat shocked Escherichia coli MC4100 expressing delta-DnaK at 1.35 mM; assay type: functional, organism-based
Outline: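 E. coli MC4100 ΔdnaK pTrc99A-DnaK was grown at 30 °C in Terrific Broth and induced 1 h with 0–1.0 mM IPTG. Cells were heat-shocked 210 s at 57 °C with 1.35 mM compound added just before, then iced 2 min. Serial dilutions were spotted on LB with marker and IPTG and grown 12 h at 30 °C. DnaK levels were checked by immunoblot.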

Escherichia coli [14] = assay: Increase in transcriptional activity of heat shock inducible PhtrP-lacZ promoter of sigma32 gene in Escherichia coli MC4100 at 200 uM assessed as beta galactosidase activity after 12 hrs at 42 degC; assay type: functional, organism-based
Escherichia coli [15] = assay: Inhibition of ATPase activity of Escherichia coli MC4100 DnaK at 150 uM
Outline: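 Steady-state ATPase assay. 1 µM DnaK preincubated with 150 µM inhibitor for 10 min at 30 °C. Reaction started with 330 µM ATP and followed for at least 10 min.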

[16] = Inhibition of secondary amide peptide bond cis/trans isomerase activity of Escherichia coli MC4100 DnaK assessed as RNase T1P39A refolding assay
Escherichia coli [17] = assay: Binding affinity to DnaK in Escherichia coli MC4100 at 0.7 mM by pull-down assay
Outline: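 MC4100 grown overnight in LB at 42 °C and lysed by sonication. Lysate incubated 1 h at room temperature with 0.7 mM biotinylated inhibitor in buffer C (20 mM Tris/HCl pH 7.5, 50 mM KCl, 1 mM MgCl2). BSA-blocked streptavidin beads then added for a further 1 h. Beads washed twice; bound protein eluted with 1.92 mM (final) non-biotinylated parent inhibitor. Read by SDS-PAGE and anti-DnaK immunoblot.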

Escherichia coli [18] = assay: Increase heat shock-induced protein aggregation in wild type Escherichia coli MC4100; assay type: functional, organism-based
Outline: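 Wild-type MC4100 was grown at 30 °C to mid-exponential phase, exposed 15 min to compound (0.13 or 0.066 mg/ml), heat-shocked 30 min at 45 °C, then recovered 3 h at 30 °C. The Nonidet P-40-insoluble aggregated protein fraction was isolated by lysozyme/sonication lysis and differential centrifugation, then run on 12.5% SDS-PAGE with Coomassie stain, equal cell numbers per lane. ΔdnaK cells were the reference.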

Escherichia coli [19] = assay: Activation of Escherichia coli MC4100 RNA polymerase at 200 uM by transcription assay
Outline: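 In vitro transcription of small circular single-strand DNA universal templates by purified E. coli RNA polymerase core enzyme, run per the kit manufacturer's protocol.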

[20] = Inhibition of secondary amide peptide bond cis/trans isomerase activity of Escherichia coli MC4100 DnaK/DnaJ/GrpE assessed as luciferase refolding; outline: as §1
[21] = Displacement of sigma32 derived peptide from Escherichia coli MC4100 DnaK
Escherichia coli [22] = assay: Inhibition of Escherichia coli MC4100 DnaK-reduced carboxymethylated lactalbumin complex at >25 uM

SMILES	MIC (Escherichia coli [1])	EC50 [2]	IC50 [3]	also measured
CCCC/C=C\CCCCCCCC(=O)NCc1ccc(C(=O)N[C@H](C(=O)O)[C@@H](C)CC)cc1	630 µg/mL (≈ 1330 µM)	350 µg/mL (≈ 740 µM)	0.75 µg/mL (≈ 1.59 µM)	–
CCCCCCCCCC(=O)NCc1ccc(C(=O)N[C@H](C(=O)O)[C@@H](C)CC)cc1	490 µg/mL (≈ 1170 µM)	> 1000 µg/mL	40.4 µg/mL (≈ 96.5 µM)	–
CCCCCCCCCCCCCC(=O)NCc1ccc(C(=O)N[C@H](C(=O)O)[C@@H](C)CC)cc1	380 µg/mL (≈ 801 µM)	66 µg/mL (≈ 139 µM)	4.9 µg/mL (≈ 10.3 µM)	Activity (Escherichia coli [4]): inactive; Activity (Escherichia coli [5]): inactive; MIC (Escherichia coli [6]): 860 µg/mL (≈ 1810 µM); Activity (Escherichia coli [7]): inactive; Activity (Escherichia coli [8]): 0.89%; MIC (Escherichia coli [9]): ≥ 5000 µg/mL; Fold change (Escherichia coli [10]): 2; Fold change (Escherichia coli [11]): 2; Activity (Escherichia coli [12]): inactive; Activity (Escherichia coli [13]): Active; Activity (Escherichia coli [14]): inactive; Activity (Escherichia coli [15]): inactive; IC50 [16]: 2700 nM; Activity (Escherichia coli [17]): Active; Activity (Escherichia coli [18]): Active; Activity (Escherichia coli [19]): inactive; IC50 [20]: 9500 nM; IC50 [21]: 29100 nM; Kd [21]: 2600 nM
CCCCCCCCCCCCCC(=O)Nc1ccc(C(=O)N[C@H](C(=O)O)[C@@H](C)CC)cc1	> 60 µg/mL	> 10 µg/mL	1.1 µg/mL (≈ 2.39 µM)	–
CCCCCCCCCCCCCC(=O)NCc1ccc(C(=O)N[C@@H](CC(N)=O)C(=O)O)cc1	100 µg/mL (≈ 210 µM)	> 10 µg/mL	4.6 µg/mL (≈ 9.67 µM)	–
CC1(C)S[C@@H]2[C@H](NC(=O)[C@H](N)c3ccccc3)C(=O)N2[C@H]1C(=O)O [AMPICILLIN]	14 µg/mL (≈ 40.1 µM)	–	–	–
CCCCCCCCCCCC(=O)NCc1ccc(C(=O)N[C@H](C(=O)O)[C@@H](C)CC)cc1	650 µg/mL (≈ 1460 µM)	400 µg/mL (≈ 896 µM)	1.9 µg/mL (≈ 4.25 µM)	–
CCCCCC/C=C\CCCCCCCC(=O)NCc1ccc(C(=O)N[C@H](C(=O)O)[C@@H](C)CC)cc1	1300 µg/mL (≈ 2600 µM)	250 µg/mL (≈ 499 µM)	3.6 µg/mL (≈ 7.19 µM)	–
CCCCCCCCCCCCCC(=O)NCc1ccc(C(=O)N[C@@H](CCC(N)=O)C(=O)O)cc1	2800 µg/mL (≈ 5720 µM)	520 µg/mL (≈ 1060 µM)	11.5 µg/mL (≈ 23.5 µM)	–
CCCCCCCCCCCCCC(=O)NCCc1ccc(C(=O)N[C@H](C(=O)O)[C@@H](C)CC)cc1	640 µg/mL (≈ 1310 µM)	35 µg/mL (≈ 71.6 µM)	2.6 µg/mL (≈ 5.32 µM)	–
CCCCCC(=O)NCc1ccc(C(=O)N[C@H](C(=O)O)[C@@H](C)CC)cc1	1000 µg/mL (≈ 2760 µM)	> 1500 µg/mL	> 400 µg/mL	Activity (Escherichia coli [8]): 3.68%; Activity (Escherichia coli [10]): inactive; Activity (Escherichia coli [11]): inactive
CC/C=C/CC(=O)NCc1ccc(C(=O)N[C@H](C(=O)O)[C@@H](C)CC)cc1	280 µg/mL (≈ 777 µM)	> 1500 µg/mL	35.9 µg/mL (≈ 99.6 µM)	–
CCCCCCCCCCCCCC(=O)NCc1ccc(C(=O)N[C@H](C(N)=O)[C@@H](C)CC)cc1	1200 µg/mL (≈ 2530 µM)	100 µg/mL (≈ 211 µM)	6.1 µg/mL (≈ 12.9 µM)	–
CCCCCCCCCCCCCC(=O)NCc1cccc(C(=O)N[C@H](C(=O)O)[C@@H](C)CC)c1	> 2000 µg/mL	84 µg/mL (≈ 177 µM)	7 µg/mL (≈ 14.7 µM)	–
CCCCCCCCCCCCCC(=O)NCc1ccc(C(=O)N[C@@H](Cc2ccccc2)C(=O)O)cc1	1200 µg/mL (≈ 2360 µM)	> 200 µg/mL	3.9 µg/mL (≈ 7.67 µM)	–
CCCCCCCCCCCCCCCCCC(=O)NCc1ccc(C(=O)N[C@H](C(=O)O)[C@@H](C)CC)cc1	3100 µg/mL (≈ 5840 µM)	30 µg/mL (≈ 56.5 µM)	2.3 µg/mL (≈ 4.33 µM)	–
CCCCCCCCCCCCCCCC(=O)NCc1ccc(C(=O)N[C@H](C(=O)O)[C@@H](C)CC)cc1	180 µg/mL (≈ 358 µM)	50 µg/mL (≈ 99.5 µM)	1.2 µg/mL (≈ 2.39 µM)	–
CCCCCCCCCCCCCC(=O)NCc1ccc(C(=O)NCC(=O)O)cc1	> 500 µg/mL	> 50 µg/mL	5.5 µg/mL (≈ 13.1 µM)	–
CC(C)C[C@H](NC(=O)[C@H](CC(C)C)NC(=O)[C@H](CCCNC(=N)N)NC(=O)[C@@H](N)CC(N)=O)C(=O)N[C@@H](CC(C)C)C(=O)N[C@H](C(=O)NCC(=O)O)[C@@H](C)O	–	–	–	Activity (Escherichia coli [22]): Active; IC50 [21]: 1300 nM

From ChEMBL document CHEMBL1143821, “Fatty acyl benzamido antibacterials based on inhibition of DnaK-catalyzed protein folding” (J Biol Chem, 2007)
